Values after ≈ are worked out from the molar mass of the structure shown. Active and inactive are the calls of the source. The calls are words filed in the database; no cut-off is given here.
What was measured:
[1] = Volume of distribution in Balb/c mouse at 5 mg/kg, iv by HPLC-MS/MS analysis; type: ADME, organism-based; settings: in vivo
Outline: (§1)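 Balb/c mice dosed at 5 mg/kg iv or 10 mg/kg po. Plasma concentrations over time used to derive t1/2, AUC0–∞, Vd and total clearance (iv), and tmax, Cmax, AUC0–∞ and oral bioavailability (po).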

[2] = Aqueous solubility of the compound in PBS buffer at pH 7.4 after 24 hrs by HPLC analysis; type: physicochemical
[3] = Oral bioavailability in Balb/c mouse at 10 mg/kg by HPLC-MS/MS analysis; type: ADME, organism-based; settings: in vivo; outline: as §1
[4] = AUC (0 to infinity) in Balb/c mouse at 10 mg/kg, po by HPLC-MS/MS analysis; type: ADME, organism-based; set-up: dose 10 mg/kg, route oral, time infinity; settings: in vivo; outline: as §1
[5] = molecular target: T1, Oxysterols receptor LXR-beta (Homo sapiens) (UniProt P55055); assay: Agonist activity at human LXRbeta expressed in Escherichia coli assessed as induction of calcium flux at 10 uM by fluorimetry
T1 sequence (whole entry): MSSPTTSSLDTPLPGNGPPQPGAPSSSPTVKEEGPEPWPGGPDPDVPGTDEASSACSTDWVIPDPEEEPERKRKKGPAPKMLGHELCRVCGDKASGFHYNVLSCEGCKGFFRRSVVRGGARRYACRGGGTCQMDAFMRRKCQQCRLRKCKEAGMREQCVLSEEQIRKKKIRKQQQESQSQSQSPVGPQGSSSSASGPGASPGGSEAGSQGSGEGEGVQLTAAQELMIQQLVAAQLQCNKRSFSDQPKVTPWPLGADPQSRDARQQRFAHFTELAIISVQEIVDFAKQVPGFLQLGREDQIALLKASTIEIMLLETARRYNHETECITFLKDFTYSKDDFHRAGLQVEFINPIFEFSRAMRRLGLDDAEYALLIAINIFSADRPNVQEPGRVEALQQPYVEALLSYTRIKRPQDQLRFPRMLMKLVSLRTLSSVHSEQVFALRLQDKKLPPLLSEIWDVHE

[6] = Metabolic stability in Balb/c mouse primary hepatocytes assessed as compound recovery after 2 hrs by LC-MS/MS analysis; type: ADME, cell-based, Hepatocyte; settings: read-out: Drug recovery
[7] = AUC (0 to infinity) in Balb/c mouse at 5 mg/kg, ip by HPLC-MS/MS analysis; type: ADME, organism-based; set-up: dose 5 mg/kg, time infinity, route intraperitoneal; settings: in vivo
[8] = molecular target: T2, Peroxisome proliferator-activated receptor alpha (Homo sapiens) (UniProt Q07869); assay: Antagonist activity at human PPARalpha expressed in Escherichia coli assessed as inhibition of […]-induced calcium flux at 10 uM by alpha screen assay
T2 sequence (whole entry): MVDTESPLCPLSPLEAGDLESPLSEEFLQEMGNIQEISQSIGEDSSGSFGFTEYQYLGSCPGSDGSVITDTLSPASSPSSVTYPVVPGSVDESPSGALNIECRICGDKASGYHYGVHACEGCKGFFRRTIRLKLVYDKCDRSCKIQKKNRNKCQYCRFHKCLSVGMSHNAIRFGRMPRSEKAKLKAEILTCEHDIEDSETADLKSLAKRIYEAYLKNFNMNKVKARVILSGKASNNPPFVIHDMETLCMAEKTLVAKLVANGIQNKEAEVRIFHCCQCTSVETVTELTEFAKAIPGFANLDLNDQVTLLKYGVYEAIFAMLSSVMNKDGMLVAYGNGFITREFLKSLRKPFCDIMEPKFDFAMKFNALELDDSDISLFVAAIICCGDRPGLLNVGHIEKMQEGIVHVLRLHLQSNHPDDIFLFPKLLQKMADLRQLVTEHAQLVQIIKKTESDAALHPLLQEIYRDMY

[9] = Metabolic stability in mouse liver microsomes assessed as compound remaining at 1 uM after 1 hr by HPLC method; type: ADME, microsome; settings: read-out: Stability
Outline: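 Mouse liver microsomes 0.5 mg/mL with 1 µM test compound in 0.1 M PBS pH 7.4 plus NADPH. Pre-incubated 5 min at 37 °C before microsome addition, then 1 h at 37 °C with shaking. Quenched with ice-cold MeOH/MeCN 1:1, centrifuged; HPLC analysis relative to the 0 min sample.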

[10] = molecular target: T3, Peroxisome proliferator-activated receptor delta (Homo sapiens) (UniProt Q03181); assay: Agonist activity at human PPARdelta expressed in Escherichia coli assessed as induction of calcium flux at 10 uM by fluorimetry
T3 sequence (whole entry): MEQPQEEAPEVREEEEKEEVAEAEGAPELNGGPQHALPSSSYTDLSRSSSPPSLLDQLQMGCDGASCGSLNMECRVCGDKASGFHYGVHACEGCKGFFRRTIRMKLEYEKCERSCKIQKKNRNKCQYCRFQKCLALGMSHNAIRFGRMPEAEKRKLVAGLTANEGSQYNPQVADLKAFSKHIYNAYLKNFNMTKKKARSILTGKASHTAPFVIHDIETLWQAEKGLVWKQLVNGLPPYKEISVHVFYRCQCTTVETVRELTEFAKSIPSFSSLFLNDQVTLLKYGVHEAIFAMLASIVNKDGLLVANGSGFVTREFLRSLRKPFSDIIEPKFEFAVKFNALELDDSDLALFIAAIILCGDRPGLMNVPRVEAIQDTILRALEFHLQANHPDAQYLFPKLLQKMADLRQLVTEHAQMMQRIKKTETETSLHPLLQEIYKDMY

[11] = molecular target: Free fatty acid receptor 1 (Homo sapiens) (UniProt O14842); assay: Antagonist activity at human FFA1 receptor expressed in HEK293 cells assessed as inhibition of linoleic acid-induced calcium flux at 10 uM by fluorimetry; type: functional, cell-based
[12] = molecular target: T4, Free fatty acid receptor 4 (Homo sapiens) (UniProt Q5NUL3); assay: Antagonist activity at human FFA4 receptor expressed in HEK293 cells assessed as inhibition of GW9508-induced of calcium flux at 10 uM by fluorimetry; type: functional, cell-based
T4 sequence (whole entry): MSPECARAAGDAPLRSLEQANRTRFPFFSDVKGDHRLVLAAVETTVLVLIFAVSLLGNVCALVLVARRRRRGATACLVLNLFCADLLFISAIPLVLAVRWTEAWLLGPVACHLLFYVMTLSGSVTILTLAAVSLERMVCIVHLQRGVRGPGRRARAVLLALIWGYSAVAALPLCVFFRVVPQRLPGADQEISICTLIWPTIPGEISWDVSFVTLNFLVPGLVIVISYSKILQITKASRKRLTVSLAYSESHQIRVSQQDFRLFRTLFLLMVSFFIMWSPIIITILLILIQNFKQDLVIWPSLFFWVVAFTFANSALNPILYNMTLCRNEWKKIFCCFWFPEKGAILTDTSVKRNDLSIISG

Chain of Free fatty acid receptor 1 (Homo sapiens) (O14842 whole entry): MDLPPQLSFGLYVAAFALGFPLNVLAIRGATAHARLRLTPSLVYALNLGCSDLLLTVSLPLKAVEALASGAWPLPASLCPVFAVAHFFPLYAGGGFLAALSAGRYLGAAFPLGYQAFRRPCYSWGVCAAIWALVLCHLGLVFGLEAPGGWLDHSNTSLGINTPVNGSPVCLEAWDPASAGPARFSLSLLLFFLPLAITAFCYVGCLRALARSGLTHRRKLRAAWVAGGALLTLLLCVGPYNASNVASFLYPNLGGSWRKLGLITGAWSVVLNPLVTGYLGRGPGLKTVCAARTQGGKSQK

Compound `Cc1noc(C)c1-c1ccc(C(=O)N2[C@@H](c3ccccc3Cl)SC[C@H]2C(=O)O)cc1` has a Vd [1] of 4.05 L/kg, a solubility at 24 h [2] of 182 µM (≈ 80.6 µg/mL) and a bioavailability [3] of 32%. The AUC(0-inf) [4] was 2600 ng·h/mL, the Activity [5] was “inactive” and the remaining at 2 h [6] was 72%. For the same compound, the AUC(0-inf) [7] was 1010 ng·h/mL, the inhibition [8] was “inactive” and the remaining at 1 h, 1 µM [9] was 82%. The Activity [10] was “inactive”, the inhibition [11] was “inactive” and the inhibition [12] was “inactive”.

Source: ChEMBL document CHEMBL4152367, “Discovery of a Potent Thiazolidine Free Fatty Acid Receptor 2 Agonist with Favorable Pharmacokinetic Properties” (J Med Chem, 2018)
